Bioassay records as filed in PubChem.
Sampled rows, rich in hits. Any-hit rate of the full collection: about 2.4%.
Jurkat NFkB inh: inhibitors of the PMA/ionomycin-induced NF-kB reporter in Jurkat cells; inhibition, % at 4 µM; 330,000 compounds, 0.53% hits; AID 435003; PMA/ionomycin-induced NF-kB luciferase reporter, luminescence; in the data active = inhibition above about 50%
697 NFkB inh: inhibitors of the PMA/ionomycin-induced NF-kB reporter in 697 B cells; 697 B-cell NF-kB luciferase reporter, 16 h; inhibition, % at 4 µM; 330,000 compounds, 0.33% hits; in the data active = inhibition above about 35%
NR2E3 ag-1: human photoreceptor-specific nuclear receptor agonism. Q9Y5X4. CHO-S Gal4-NCOR/VP16-NR2E3 two-hybrid, luciferase. inhibition of corepressor binding, % at 3.98 µM. 360,000 compounds, 0.35% hits. AID 602229;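 active = inhibition above the mean of all tested compounds plus 3 SD, cut at about 70% in these data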;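 also: 0% = DMSO with NR2E3 transfected cells and 100% = cells lacking NR2E3 construct; higher means lower luciferase signal from less NR2E3 corepressor binding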
Target sequence (Q9Y5X4 whole entry, looked up, the tested form may be a part): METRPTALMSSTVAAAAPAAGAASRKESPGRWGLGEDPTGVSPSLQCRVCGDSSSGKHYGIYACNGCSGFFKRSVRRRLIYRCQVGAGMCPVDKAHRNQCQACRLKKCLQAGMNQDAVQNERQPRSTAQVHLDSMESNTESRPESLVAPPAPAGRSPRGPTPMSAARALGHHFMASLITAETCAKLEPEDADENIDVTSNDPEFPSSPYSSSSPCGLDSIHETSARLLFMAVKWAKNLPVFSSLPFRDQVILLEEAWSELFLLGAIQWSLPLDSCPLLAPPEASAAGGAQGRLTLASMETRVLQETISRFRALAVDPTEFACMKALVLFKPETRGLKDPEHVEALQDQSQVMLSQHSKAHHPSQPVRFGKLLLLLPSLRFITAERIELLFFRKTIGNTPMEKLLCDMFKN
NR2E3 ag-2: agonists of human nuclear receptor NR2E3; GST-NR2E3/biotin-RetCOR TR-FRET, 1536-well; 320,000 compounds, 0.12% hits; inhibition of corepressor binding, % at 4.78 µM; AID 2300; Q9Y5X4;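 active = percent inhibition above the cutoff of mean plus 3 SD of all tested compounds, set per screening campaign, cut at about 20% in these data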;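 also: 0% = DMSO wells and 100% = biotin wells as full block of FRET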
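Material: NR2E3–RetCOR corepressor complex | Quantity: 1.35 nM GST-tagged NR2E3 final | Schedule: 5 h at 4 °C | Replication: Singlicate compound wells | Reagent: RetCOR corepressor, biotinylated, 7 nM | Controls: Biotin wells as high control, 0.6% DMSO wells as low control | Signal: TR-FRET, Eu(K)-anti-GST donor, streptavidin-D2 acceptor, ex 340, em 617/671 nm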
aDG glyco act: increases alpha dystroglycan glycosylation; Pro5-aDG cells, alpha-DG glycosylation AlphaScreen (IIH6); 0% Pro5, 100% B10-LARGE cell signal; activation, % at 10 µM; 360,000 compounds, 0.22% hits; AID 624168;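 active = activation of at least 8% versus controls, or a plate z-score of at least 8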;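 also: Pro5 are CHO cells carrying HIG-tagged alpha-DG that lacks glycosylation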
MPTP inh: blocks calcium-induced mitochondrial swelling. AID 602449. isolated mouse mitochondria, Ca2+ swelling absorbance, 30 min. inhibition, % at 10 µM. 360,000 compounds, 1.4% hits;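 active = inhibition of 50% or more, scaled per plate between neutral and stimulator controls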;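 also: 0% = DMSO wells given calcium and 100% = 1 mM EGTA wells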
Jurkat NFkB conf: inhibitors of the PMA/ionomycin-induced NF-kB reporter in Jurkat cells, retest; shares compounds with Jurkat NFkB inh; Jurkat NF-kB luciferase, 16 h; inhibition, % at 4 µM; 2,700 compounds, 27% hits; AID 435020;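 active = inhibition reaching about 45% at 4 µM in either replicate, limit read from the data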;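 also: plate controls were PMA/ionomycin stimulated DMSO wells for no effect and unstimulated DMSO wells for full effect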
* marks the source's active call; other numbers are inactive results; · = no result given.

SMILES | Jurkat NFkB inh | 697 NFkB inh | NR2E3 ag-1 | NR2E3 ag-2 | aDG glyco act | MPTP inh | Jurkat NFkB conf
COc1cc(/C=C2\CC(C(C)(C)C)C/C(=C\c3cc(OC)c(OC)c(OC)c3)C2=O)cc(OC)c1OC (stereo not given) | 90* | -222 | -2 | 1 | -1 | 0 | -14
Cc1ccc(Cn2c(=N)n(CC(O)COc3ccccc3)c3ccccc32)cc1 (stereo not given) | 53* | -40 | -6 | 1 | 3 | 3 | 12
CCN(CC)CCNC(=O)c1ccc2c(c1NCCO)C(=O)c1ccccc1C2=O | 86* | -35 | 41 | -12 | 0 | 9 | 47*
COc1ccc([C@H]2CC(=O)C[C@@H](CCn3cc(-c4nccn4C)nn3)O2)cc1 | · | · | 7 | · | 0 | 0 | ·
COc1ccc(C(=S)N2CCN(c3cccc(Cl)c3)CC2)c(OC)c1 | 63* | -38 | -49 | 2 | 0 | -2 | -5
O=C(COc1ccc(Oc2ccccc2)cc1)NCc1cn2ccccc2n1 | 63* | 4 | -5 | 2 | 0 | 2 | 23
COc1cccc(C(=O)Nc2ccc(N3CCN(C(=O)c4cccs4)CC3)cc2)c1 | 52* | -79 | -18 | -1 | 0 | 0 | 14
O=C(CCc1ccccc1)NCC(c1ccco1)N1CCc2ccccc21 (stereo not given) | 59* | -34 | -48 | -1 | 0 | -1 | 22
COc1cccc(CN(CC(=O)NC2CCCC2)C(=O)c2csnn2)c1 | -11 | 1 | -10 | -4 | 0 | -1 | ·
O=C1/C(=C\c2cccs2)Sc2ccc3ccccc3c21 | -157 | -155 | -115 | 1 | -1 | 3 | -91
COc1ccc(-c2cc3ccccc3cn2)cc1 | -179 | -216 | -165 | 4 | 0 | 1 | -95
Fc1ccccc1CSc1nc2ccccc2[nH]1 | -154 | -246 | -198 | 2 | 2 | 0 | -86
CC1(C)CC2CC(C)(CN2S(=O)(=O)c2ccc(C(=O)Nc3cccc(S(=O)(=O)N4CCOCC4)c3)cc2)C1 (stereo not given) | 63* | -16 | 3 | -1 | 3 | 17 | 69*
CCOC(=O)c1c(N)sc(C(=O)Nc2ccccc2)c1C | -166 | -165 | -97 | 0 | 1 | -2 | -114
CC(C)Oc1ccc(C(CCN)C2CCCCC2)cc1 (stereo not given) | 56* | 8 | 8 | -2 | 0 | 1 | 11
COc1cccc(CC(=O)N(CCC2=CCCCC2)c2c(N)n(Cc3ccccc3)c(=O)[nH]c2=O)c1 | 5 | 17 | 11 | -1 | 0 | -2 | ·
COc1cc(C2Oc3ccccc3C=C2[N+](=O)[O-])cc(OC)c1OC (stereo not given) | · | · | -14 | · | 0 | 3 | ·
Cc1cc(-c2csc(Nc3ccccn3)n2)ccc1F | -158 | -237 | -138 | 1 | 0 | 2 | -81
COc1ccc(Nc2nc3ccccc3nc2NS(=O)(=O)c2cccs2)c(OC)c1 | -18 | 5 | 16 | -2 | 0 | 37 | ·
C#CCOCCOCCOCCNc1nc(N2CCN(C(=O)CCCCCCCCCCNC(=O)[C@H](CCCCN)n3cc(C[C@@H](C)CC)nn3)CC2)nc(N2CCN(C(=O)CCCCCCCCCCNC(=O)[C@@H]([C@H](C)O)n3cc(C)nn3)CC2)n1 | 91* | -41 | 14 | -1 | 0 | -16 | 0
CCc1ccc2nc(SCC(=O)Nc3ccccc3N3CCOCC3)c(C#N)cc2c1 | 67* | 6 | 1 | -2 | 0 | 1 | 24
Cc1ccnc(SCc2cc(=O)c(OC(=O)c3ccc(Cl)c([N+](=O)[O-])c3)co2)n1 | -5 | -10 | -28 | -3 | 0 | 0 | ·
C=C(C)COc1ccc(-c2n[nH]c(C)c2-c2ccc(Br)cc2)c(O)c1 | 50* | -19 | -59 | -2 | 0 | 7 | 26
COc1ccc(-c2csc(C(C)(O)c3ccccc3)n2)cc1OC (stereo not given) | · | · | -24 | · | 1 | 0 | ·
CCn1cc2nc(SCC(=O)Nc3ccc(F)cc3F)n(Cc3ccccc3)c(=O)c2n1 | 5 | -1 | -20 | -1 | 0 | 2 | ·
SMILES | Jurkat NFkB inh | 697 NFkB inh | NR2E3 ag-1 | NR2E3 ag-2 | aDG glyco act | MPTP inh | Jurkat NFkB conf
CC1(C)C(=O)NC(=O)N1Cc1ccccc1 | -8 | 11 | 36 | -1 | 0 | -2 | ·
NS(=O)(=O)c1ccc(CCNC(=O)CSc2nc3ccsc3c(=O)n2C2CC2)cc1 | 15 | 0 | 2 | 0 | 0 | -1 | ·
Cc1ccc(C)c(NC(=O)C(Sc2nc3ccccc3c(=O)n2CC(C)C)c2ccccc2)c1 (stereo not given) | 65* | -16 | 17 | -1 | 0 | 9 | 6
Cc1nc2cc(NC(=O)Nc3cccc([N+](=O)[O-])c3)ccc2n1C | -166 | -216 | -102 | 4 | 0 | 17 | -118
CCOc1ccccc1NC(=O)c1cccc(NC(=O)c2ccco2)c1 | 57* | -35 | -118 | 0 | 0 | -2 | 31
CCOc1ccc(/C(C)=N/N2C(=O)C(CC(=O)Nc3ccc(OC)cc3[N+](=O)[O-])SC2=Nc2cccc(C)c2C)cc1 (stereo not given) | -10 | -39 | 15 | 0 | -1 | -2 | ·
COc1ccc(C(CCNCc2ccc(F)cc2)c2ccc(F)cc2)cc1 (stereo not given) | 0 | 7 | 5 | -2 | 0 | 4 | ·
CCCN1CCC(=NNc2ccc(S(=O)(=O)N3CCOCC3)cc2[N+](=O)[O-])CC1 | 64* | -12 | 17 | -1 | 0 | 1 | 2
COc1ccc2c(c1)C(C)(Cc1ccc(C(=O)c3ccccc3)cc1)C(=O)N2 (stereo not given) | · | · | 14 | · | 0 | 0 | ·
COc1ccccc1OCCNC(=O)c1c(-c2ccccc2Cl)noc1C | 9 | -3 | -3 | 2 | 0 | 2 | ·
Cc1ccc(OC(C)C(=O)N(Cc2cccs2)C2CCS(=O)(=O)C2)cc1C (stereo not given) | 10 | -2 | 11 | -2 | 0 | 1 | ·
CCCNC(=O)C1CC(=O)N(c2ccc(OCc3ccc(F)cc3)cc2)C1 (stereo not given) | -152 | -33 | -47 | 2 | 0 | 4 | -75
CN1CCN(c2ccc([N+](=O)[O-])cc2C(=O)c2ccc(Br)cc2)CC1 | 73* | -31 | -76 | 1 | 0 | -5 | 26
COc1ccc(C(CNC(=O)Nc2cccc(C)c2)N2CCN(C)CC2)cc1 (stereo not given) | -31 | -56 | -41 | 1 | 0 | -2 | ·
Cc1ccc2nc(-c3ccc(NC(=O)C(C)Sc4nncs4)cc3)sc2c1 (stereo not given) | -167 | -163 | -148 | 2 | 1 | 3 | -36
CCCc1nnc(SCC(=O)Nc2ccccc2Cl)n1CC1CCCO1 (stereo not given) | -15 | -6 | 11 | 0 | 0 | 0 | ·
CC(C)Oc1ccc2c(=O)c(-c3ccccc3)coc2c1 | -185 | -211 | -166 | -1 | 0 | -2 | -83
O=C(Nc1ccc(Cl)cn1)c1cc2ccccc2o1 | -152 | -232 | -104 | 3 | 0 | 0 | -102
